Hck-Nef inh = human Hck-Nef kinase inhibition; P08631; Recombinant Hck-YEEI plus Nef, Z-Lyte FRET kinase assay; inhibition, % at 20 µM; actives 0.68% (n = 220,000); AID 463187;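 active means Hck-Nef kinase inhibition above about 50%, limit read from the data; inactive means inhibition below that limit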;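 further: 0% = DMSO with Hck plus Nef and 100% = Hck alone without Nef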
RanGTP-Imp inh = inhibitors of RanGTP-importin-beta interaction, primary screen, biochemical, FRET, CFP-Ran, YFP-importin-beta, homogeneous. cell-free CFP-Ran/YFP-importin-beta FRET ratio. inhibition, % (concentration not given with the values). actives 1.1% (n = 300,000);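 active means more than half of the replicate wells show a fall in the fluorescence ratio signal beyond about 16%, limit read from the data, passing the limit was not always enough; inconclusive means exactly half of the replicate wells pass the set limit; inactive means fewer than half of replicates pass the limit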;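 further: 0% = DMSO wells and 100% = Ran loaded with GDP instead of GTP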
Runt-SMMHC FRET = inhibitors of human RUNX1 Runt domain binding to CBFb-SMMHC; Q01196+Q13951; Cerulean-Runt/Venus-CBFb-SMMHC FRET ratio 530/480, 1 h; inhibition, % at 20 µM; actives 0.74% (n = 220,000); AID 1434;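 active means mean inhibition across duplicate retests at 20 µM reaching about 50%, limit read from the data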;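 further: 0% = DMSO wells and 100% = wells with excess untagged CBFb-SMMHC; inhibitors lower the FRET ratio by blocking Runt binding to CBFb-SMMHC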
Target sequence (Q01196 whole entry, looked up, the tested form may be a part): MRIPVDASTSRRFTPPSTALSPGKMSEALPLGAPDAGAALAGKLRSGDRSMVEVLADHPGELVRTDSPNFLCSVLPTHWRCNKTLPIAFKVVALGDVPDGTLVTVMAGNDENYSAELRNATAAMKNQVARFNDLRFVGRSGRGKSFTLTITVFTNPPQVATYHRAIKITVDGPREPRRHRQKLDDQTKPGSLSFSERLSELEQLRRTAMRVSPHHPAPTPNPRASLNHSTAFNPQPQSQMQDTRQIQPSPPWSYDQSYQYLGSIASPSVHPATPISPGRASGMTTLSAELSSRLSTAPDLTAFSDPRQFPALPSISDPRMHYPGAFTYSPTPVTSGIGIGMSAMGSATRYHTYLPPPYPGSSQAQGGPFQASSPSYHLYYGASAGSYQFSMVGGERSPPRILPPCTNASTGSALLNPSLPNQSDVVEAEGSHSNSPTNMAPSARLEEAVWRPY
Target sequence (Q13951 whole entry, looked up, the tested form may be a part): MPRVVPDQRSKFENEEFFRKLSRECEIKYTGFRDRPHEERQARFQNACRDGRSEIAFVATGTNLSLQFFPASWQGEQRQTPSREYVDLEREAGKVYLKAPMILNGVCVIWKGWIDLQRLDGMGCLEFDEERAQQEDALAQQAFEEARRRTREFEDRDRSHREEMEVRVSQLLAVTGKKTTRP
Runt-CBFb FRET = blocks binding of human RUNX1 Runt domain to CBFb; Q01196+Q13951; Cerulean-Runt/Venus-CBFb FRET ratio 530/480, 1 h; inhibition, % at 20 µM; actives 0.46% (n = 220,000);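 active means inhibition over about 50% at 20 µM in the single-dose screen, limit read from the data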;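 further: 0% = DMSO wells and 100% = excess unlabeled CBFb competitor control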
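Assay system: Cerulean-tagged RUNX1 Runt domain (FRET donor) fusion protein / Amount: 100 nM each of Venus-CBFb and Cerulean-Runt domain / Medium: Tris buffer pH 7.5 with salts and BSA / Also added: Venus-CBFb 100 nM / Schedule: 1 h complex formation plus 1 h compound treatment, room temperature / Signal: FRET fluorescence / Read-out: loss of energy transfer signal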
YIC FRET counter = counter-screen YIC FRET for RanGTP-importin-beta inhibitors; shares compounds with RanGTP-Imp inh; IC50, µM; AID 435026; actives 40% (n = 1,000); Purified YIC probe, intramolecular FRET ratio YFP/CFP;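 active means fitted half-maximal inhibitory concentration no more than tenfold above the top dose tested; inconclusive means flat fit with 30 to 70% activity, or poor fit; inactive means half-maximal concentration beyond tenfold above the top dose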
* = called active by the depositor; ? = inconclusive; . = not tested or not shown. Shown are actives, neighbours in structure and some others; about 1.8% of the full set was active somewhere.

SMILES	Hck-Nef inh	RanGTP-Imp inh	Runt-SMMHC FRET	Runt-CBFb FRET	YIC FRET counter
N=c1c(S(=O)(=O)c2ccc(Cl)cc2)cc2c(=O)n3ccccc3nc2n1Cc1cccnc1	.	33*	.	.	?
CN(C)C=NC(=O)c1cc(C(=O)c2ccc(C(C)(C)C)cc2)c[nH]1	-8	27*	2	0	>50
Cc1cc(S(=O)(=O)N2CCN(c3c(C)cccc3C)CC2)ccc1F	-1	22*	-5	1	>50
CCN1CCN(Cc2ccc(NC(=O)c3ccc(C)c(NC(=O)N4CCNC4=O)c3)cc2C(F)(F)F)CC1	28	-1	3	1	.
COc1ccc(CNC(=O)C2CC(=O)N(C3CCCCC3)C2)cc1 (stereo unspecified)	.	21*	.	.	>50
COc1ccc(CCn2c(C)cc(C(=O)COC(=O)c3cnccn3)c2C)cc1	.	-1	.	.	.
N#CCOC(=O)C1CCN(S(=O)(=O)c2ccc3c(c2)OCCO3)CC1	.	3	.	.	.
Cc1nc(-c2nc(-c3c(C(=O)NNC(=O)Nc4cccc(Cl)c4)noc3C)cs2)cs1	21	6	20	3	.
Cc1cc(CNC(=O)COc2ccc(F)cc2)c2ccccc2n1	3	18*	-1	0	>50
Cc1cc(NC(=O)COc2ccccc2C)ccc1NC(=O)c1cccs1	.	0	.	.	.
NC(=O)c1ccccc1NC(=O)/C=C/c1ccc(Cl)cc1	2	23*	1	1	>50
CC(CCc1ccccc1)NC(=O)c1ccc(F)cc1 (stereo unspecified)	.	6	.	.	.
CCc1c(C)c2ccc(O)c(CN3CCCC3)c2oc1=O	.	11	.	.	.
COc1ccc(C(=O)CSc2nc(C(C)(C)C)nc3ccccc23)cc1	10	?	12	8	.
COc1cc(C2/C(=C(\O)c3ccc4c(c3)CC(C)O4)C(=O)C(=O)N2CCN2CCOCC2)cc(OC)c1OC (stereo unspecified)	.	2	.	.	.
Cc1cc(NC(=O)c2sc3ccccc3c2O)no1	.	17*	.	.	?
CCn1c(C(=O)Nc2ccsc2C(=O)OC)cc2sc(Cl)cc21	2	20*	8	-3	47*
Cc1cc(C)cc(-n2ccn(CC(=O)NCCc3ccccc3)c(=O)c2=O)c1	.	2	.	.	.
Nc1nc(CSc2nc3ccccc3s2)nc(N2CCCCC2)n1	-1	36*	1	-1	>50
COc1cc(C(=O)NCCSc2ccc(F)cc2)cc(OC)c1OC	.	8	.	.	.
O=[N+]([O-])c1ccc(CN2CCN(c3ccc4ccccc4n3)CC2)cc1	18	-1	-4	1	.
CCc1ccc(Nc2nc(N)nc(CSc3nc4ccccc4s3)n2)cc1	0	3	-3	-4	.
COc1cccc(NC(=O)Nc2ccc3c(c2)N(C)C(=O)CS3)c1	-1	20*	-3	-1	>50
CCOC(=O)CNC(=O)C1CCCN(c2ncccn2)C1 (stereo unspecified)	-1	21*	-1	0	>50
COC(=O)c1sccc1NC(=O)c1csc(C)c1	0	19*	6	-1	>50
SMILES	Hck-Nef inh	RanGTP-Imp inh	Runt-SMMHC FRET	Runt-CBFb FRET	YIC FRET counter
Cn1cnc(S(=O)(=O)N2CCN(c3ccc(Cl)cc3)CC2)c1	.	18*	.	.	>50
CN(CCOc1ccccc1)CC(=O)Nc1ccc(Cl)cc1[N+](=O)[O-]	12	35*	-99	-3	>50
COc1ccccc1C(=O)NCCNc1nc2cc(C)cc(C)c2cc1C#N	.	19*	.	.	40*
COc1ccc2[nH]c3c(=O)n(/N=C/c4ccc(OC)c(CN5CCCC5)c4)c(C)nc3c2c1	-9	2	2	1	.
COC(=O)C1CN(C(=O)COc2ccccc2)c2ccccc2O1 (stereo unspecified)	.	3	.	.	.
c1cncc(-c2nnc3sc(-c4ccco4)nn23)c1	3	5	-3	3	.
CC1CC1c1ccc(/C=C(\C#N)C(=O)Nc2ccccc2Cl)o1 (stereo unspecified)	-1	36*	-1	-5	52*
Cc1cc(S(=O)(=O)N2CCN(c3ccccc3C)CC2)ccc1F	6	-2	-1	-1	.
Cc1cc(NC(=O)c2c(F)c(F)c(F)c(F)c2F)no1	2	23*	-2	-2	>50
COCCNC(=S)N1CCCN(c2nc3cc(C)ccc3cc2C#N)CC1	.	18*	.	.	31*
O=[N+]([O-])c1ccc(CNC2CCCc3ccccc32)cc1 (stereo unspecified)	12	25*	72*	30	>50
COC(=O)c1cc(C)nc(N)c1C#N	-14	2	10	9	.
Cc1noc(C)c1NC(=O)N(C)C[C@@H]1Oc2ccc(N(C)C)cc2CC(=O)N([C@H](C)CO)C[C@H]1C	.	.	.	.	>50
C=CCn1c(N)c(C(=O)Nc2ccc(C)c(C)c2)c2nc3ccccc3nc21	7	5	19	3	.
COc1ccccc1-n1c(-c2ccco2)n[nH]c1=S	.	0	.	.	.
CC(C)CNC(=O)C(=O)NCC1OCCCN1S(=O)(=O)c1ccc2c(c1)OCCO2 (stereo unspecified)	.	0	.	.	.
COc1ccc(S(=O)(=O)Nc2ccccc2C(=O)NCc2cccnc2)cc1	.	-1	.	.	.
Cc1cccc(N2C(=O)c3ccccc3C2=O)n1	.	6	.	.	.
CN(CCC1CCOCC1)C(=O)C1CCC(=O)N(CCc2cccc(F)c2)C1 (stereo unspecified)	.	4	.	.	.
CCOC(=O)C(=O)Nc1cc(C(=O)OC)cc(C(=O)OC)c1	-9	16*	3	-1	>50
COc1ccc2o/c(=N\O)c(C(=O)Nc3ccccc3OC)cc2c1	7	-50	.	19	.
CCOCCCNC(=S)NCCCNc1nc2cc3c(cc2cc1C#N)OCO3	21	56*	129*	20	13*
CCCCNC(=O)COc1ccccc1C(=O)c1cc(C#N)c(=O)n(CCOC)c1	2	0	7	4	.
COc1cccc(NC(=O)c2cc3c(=O)n4ccccc4nc3n(CC(C)C)c2=N)c1	3	5	12	2	.
CC(=O)N1CCC(N(CCN2CCOCC2)C(=O)Nc2ccc(Cl)c(Cl)c2)CC1	5	19*	.	.	>50
Nc1nc(CSc2nnnn2-c2ccc(Cl)cc2)nc(N2CCOCC2)n1	0	20*	-4	-4	>50
Cc1ccc(-c2cc3nc(-c4ccccc4)cc(N4CCC5(CC4)OCCO5)n3n2)cc1	6	29*	-3	-5	5.6*
Cc1c(O)c(CN2CCCCC2)cc2c1oc(=O)c1ccccc12	2	-2	-1	-3	.
CC(C)Cc1nn2c(N)c(/C=C3\C=Nc4ccccc43)c(=O)nc2s1	17	25*	-54	-85	>50
Cc1[nH]c2ccccc2c1/C=C/c1nc2ccccc2c(=O)n1CCO	-6	17*	-10	-45	9*

High-throughput results (PubChem)
